Test results from ChEMBL document CHEMBL1139209, “Cytotoxic constituents of the stems of Cinnamomum subavenium” (2007).

What was measured:
Assay type in all cases: functional, Homo sapiens
SW480 [1] = experiment: Cell cycle arrest in SW480 cells by accumulation at G1 phase at 75 uM after 24 hrs by propidium iodide staining
Summary of the method: (§1)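 SW480 human colorectal cancer cells (ATCC) grown in DMEM with 10% FBS, penicillin/streptomycin in 60 mm dishes; medium replenished at 80% confluence. Monolayers exposed 24 h to 0, 25, 50, 75 or 100 µM (DMSO stock, 0.1% DMSO final). Adherent plus floating cells fixed in PBS-methanol (1:2) ≥18 h at 4 °C, stained 30 min with 50 µg/mL PI plus RNase A.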

SW480 [2] = experiment: Cell cycle arrest in SW480 cells by accumulation at G2/M phase at 25 uM after 24 hrs by propidium iodide staining; summary of the method: as §1
SW480 [3] = experiment: Cell cycle arrest in SW480 cells by accumulation at S phase at 50 uM after 24 hrs by propidium iodide staining; summary of the method: as §1
SW480 [4] = experiment: Cell cycle arrest in SW480 cells by accumulation at S phase at 75 uM after 24 hrs by propidium iodide staining; summary of the method: as §1
SW480 [5] = experiment: Cell cycle arrest in SW480 cells by accumulation at G1 phase at 100 uM after 24 hrs by propidium iodide staining; summary of the method: as §1
SW480 [6] = experiment: Cell cycle arrest in SW480 cells by accumulation at G1 phase at 25 uM after 24 hrs by propidium iodide staining; summary of the method: as §1
SW480 [7] = experiment: Cell cycle arrest in SW480 cells by accumulation at G2/M phase at 50 uM after 24 hrs by propidium iodide staining; summary of the method: as §1
SW480 [8] = experiment: Cell cycle arrest in SW480 cells by accumulation at S phase at 25 uM after 24 hrs by propidium iodide staining; summary of the method: as §1
SW480 [9] = experiment: Cell cycle arrest in SW480 cells by accumulation at G2/M phase at 100 uM after 24 hrs by propidium iodide staining; summary of the method: as §1
SW480 [10] = experiment: DNA damage assessed as accumulation in subG1 level of cell cycle arrest in SW480 cells at 100 uM after 24 hrs by propidium iodide staining; summary of the method: as §1
SW480 [11] = experiment: Cell cycle arrest in SW480 cells by accumulation at S phase at 100 uM after 24 hrs by propidium iodide staining; summary of the method: as §1
SW480 [12] = experiment: Cell cycle arrest in SW480 cells by accumulation at G1 phase at 50 uM after 24 hrs by propidium iodide staining; summary of the method: as §1
SW480 [13] = experiment: DNA damage assessed as accumulation in subG1 level of cell cycle arrest in SW480 cells at 75 uM after 24 hrs by propidium iodide staining; summary of the method: as §1
SW480 [14] = experiment: DNA damage assessed as accumulation in subG1 level of cell cycle arrest in SW480 cells at 50 uM after 24 hrs by propidium iodide staining; summary of the method: as §1
SW480 [15] = experiment: Cell cycle arrest in SW480 cells by accumulation at G2/M phase at 75 uM after 24 hrs by propidium iodide staining; summary of the method: as §1
SW480 [16] = experiment: DNA damage assessed as accumulation in subG1 level of cell cycle arrest in SW480 cells at 25 uM after 24 hrs by propidium iodide staining; summary of the method: as §1

Work on `CCCCCCCCCCCCC/C=C(/C(=O)OC)[C@H](O)C(C)=O` [SECOSUBAMOLIDE] yielded an Activity (SW480 [1]) of 49%, an Activity (SW480 [2]) of 13.4% and an Activity (SW480 [3]) of 40.6%. It also gave an Activity (SW480 [4]) of 38.3%, an Activity (SW480 [5]) of 47.9% and an Activity (SW480 [6]) of 47.1%. For the same molecule, the Activity (SW480 [7]) was 11.4%, the Activity (SW480 [8]) was 39.5% and the Activity (SW480 [9]) was 17.6%. For the same molecule, the Activity (SW480 [10]) was 51.8%, the Activity (SW480 [11]) was 34.5% and the Activity (SW480 [12]) was 47.9%. The Activity (SW480 [13]) was 23.4%, the Activity (SW480 [14]) was 9.1% and the Activity (SW480 [15]) was 12.8%.
In the case of `CCCCCCCCCCCCC/C=C1/C(=O)O[C@@](C)(OC)[C@@H]1O` [SUBAMOLIDE B], the Activity (SW480 [1]) is reported as 45.8%, the Activity (SW480 [16]) is reported as 6.6% and the Activity (SW480 [2]) is reported as 6.4%. For the same molecule, the Activity (SW480 [3]) was 38.8%, the Activity (SW480 [4]) was 33.4% and the Activity (SW480 [5]) was 46%. The Activity (SW480 [6]) was 47.7%, the Activity (SW480 [7]) was 16.9% and the Activity (SW480 [8]) was 46%. The Activity (SW480 [9]) was 16.6%, the Activity (SW480 [10]) was 71% and the Activity (SW480 [11]) was 37.4%. The Activity (SW480 [12]) was 44.2%, the Activity (SW480 [13]) was 47.2% and the Activity (SW480 [14]) was 23.7%. The Activity (SW480 [15]) was 20.8%.
For `CCCCCCCCCCCCC/C=C1\C(=O)O[C@@](C)(OC)[C@@H]1O` [SUBAMOLIDE A], the Activity (SW480 [1]) was 45%, the Activity (SW480 [16]) was 8.5% and the Activity (SW480 [2]) was 12.2%. The Activity (SW480 [3]) was 41%, the Activity (SW480 [4]) was 42% and the Activity (SW480 [5]) was 52.6%. The Activity (SW480 [6]) was 48.2%, the Activity (SW480 [7]) was 12.8% and the Activity (SW480 [8]) was 39.6%. The Activity (SW480 [9]) was 17.7%, the Activity (SW480 [10]) was 64.4% and the Activity (SW480 [11]) was 29.8%. For the same molecule, the Activity (SW480 [12]) was 46.3%, the Activity (SW480 [13]) was 27.3% and the Activity (SW480 [14]) was 25.4%. For the same molecule, the Activity (SW480 [15]) was 13%.
`C=C1C=C(C(CCCCCCCCCCCCCC)OC)C(=O)O1` (stereo not drawn) [SUBAMOLIDE C] showed an Activity (SW480 [1]) of 44.5%, an Activity (SW480 [16]) of 6.1% and an Activity (SW480 [2]) of 9.8%. The Activity (SW480 [3]) was 41.2%, the Activity (SW480 [4]) was 43.1% and the Activity (SW480 [5]) was 47.8%. For the same molecule, the Activity (SW480 [6]) was 44.4%, the Activity (SW480 [7]) was 11.3% and the Activity (SW480 [8]) was 45.8%. For the same molecule, the Activity (SW480 [9]) was 19.3%, the Activity (SW480 [10]) was 38.8% and the Activity (SW480 [11]) was 33%. It also gave an Activity (SW480 [12]) of 47.6%, an Activity (SW480 [13]) of 34.6% and an Activity (SW480 [14]) of 11%. It also gave an Activity (SW480 [15]) of 12.4%.
